From ChEMBL document CHEMBL1157766, “Neolignans and glycosides from the stem bark of Illicium difengpi” (J Nat Prod, 2010)
Active and inactive are the calls of the source. No cut-off for these calls is given here.

Key:
[1] = Antioxidant activity in liver microsomes assessed as inhibition of Fe(2+)-Cys system-induced lipid peroxidation preincubated for 15 mins at 37 degC; type: functional; details: for inhibition: Microsome
Method in brief: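 Sample with liver microsome suspension and 0.2 µM cysteine in 0.1 M PBS pH 7.4, 37 °C, 15 min. Peroxidation started with 50 µM FeSO4 and stopped with 20% TFA. Supernatant heated with 0.67% thiobarbituric acid in boiling water for 10 min, then A532 read. Inhibitory ratio calculated from absorbances.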

[2] = Antiinflammatory activity in rat PMNC assessed as inhibition of platelet activating factor-induced beta-glucuronidase release preincubated for 15 mins at 37 degC; type: functional
Method in brief: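 Rat polymorphonuclear leukocytes (2.5 × 10^6 cells/mL) preincubated with sample (diluted from 0.1 M DMSO stock to 10^-3 M) at 37 °C for 15 min. Cytochalasin B added for 5 min, then PAF for 5 min, stopped on ice. Supernatant β-glucuronidase measured with 2.5 mM phenolphthalein glucuronic acid in 0.1 M HOAc, 37 °C, 18 h. NaOH stop, A550; inhibitory ratio versus PAF and control.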

Structure (SMILES)	inhibition [1]	IC50 [2] [µM]	IC50 [1] [µM]
COc1cc(CCCO)cc2c1O[C@H](C1=C[C@H](O)[C@H](O)CC1)[C@H]2CO [DIFENGPIOL A]	inactive	> 50	–
C=CCc1cc(OC)c(O[C@@H](CO)[C@H](O)c2cc(OC)c(O)c(OC)c2)c(OC)c1	–	24.4	42.3
C[C@@H]1C(=O)O[C@H]2[C@H](O)[C@@]34[C@H]5C[C@@H](C(C)(C)C)[C@]36[C@@H](OC(=O)[C@@H]6O)O[C@@]4(C(=O)O5)[C@@]12O [GINKOLIDE B]	–	2.35	–
COc1cc(CCCO)cc2c1O[C@H]([C@]1(O)CC[C@H](OC)[C@@H](O)C1)[C@H]2CO [DIFENGPIOL B]	inactive	> 50	–
C[C@@H]1O[C@@H](OC[C@H]2O[C@@H](Oc3cc4c(cc3O)OCO4)[C@H](O)[C@@H](O)[C@@H]2O)C(O)[C@H](O)[C@H]1O (single isomer, unassigned)	inactive	> 50	–
COc1cc(/C=C/CO)cc(OC)c1OC(=O)/C=C/c1ccccc1 [NEODIFENGPIN]	inactive	> 50	–
COc1cc(O[C@@H]2O[C@H](CO[C@@H]3O[C@@H](C)[C@H](O)[C@@H](O)C3O)[C@@H](O)[C@H](O)[C@H]2O)cc(O)c1OC (single isomer, unassigned)	inactive	7.66	–
COc1cc([C@H](O)[C@@H](CO)Oc2c(OC)cc(CCCO)cc2OC)ccc1OC(CO)CO	inactive	1.62	–
